Experimental data as given in ChEMBL document CHEMBL5705899 (Biochem J, 2014).
The source made the active and inactive calls. The rule behind the calls is not given here.

Columns and labels:
[1] = target: Casein kinase I isoform delta (Homo sapiens) (UniProt P48730); test: Inhibition of human CK1delta at 1 uM using casein as substrate in presence of 33P-ATP by ProQinase assay
[2] = target: Ribosomal protein S6 kinase alpha-6 (Homo sapiens) (UniProt Q9UK32); test: Inhibition of human RPS6KA6 at 1 uM using RBER-GSK3 as substrate in presence of 33P-ATP by ProQinase assay
[3] = tested on: U2OS; test: Inhibition of PI3K in human U2OS cells expressing FLAG-tagged SGK3 assessed as reduction in AKT phosphorylation at S473 residues at 0.01 to 1 uM 1 hr by immunoblot analysis; assay type: cell-based; conditions: dose 0.01-1 µM
Outline: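 Flp-In T-REx U2OS cells were grown in McCoy medium with 10% FBS. Expression of C-terminally FLAG-tagged full-length SGK3 was induced with 0.01 mg/ml doxycycline for 24 h. Cells were treated with inhibitor for 1 h and lysed in phosphatase-inhibitor buffer. Lysates were cleared at 16000 g for 10 min at 4°C, protein was measured by Bradford, and phosphorylation was read by immunoblot with ECL detection.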

[4] = target: Eukaryotic translation initiation factor 2-alpha kinase 3 (Homo sapiens) (UniProt Q9NZJ5); test: Inhibition of recombinant human N-terminal GST-tagged EIF2AK3 (536 to 1116 residues) expressed in Escherichia coli assessed as remaining activity at 1 uM using MBP as substrate incubated for 30 mins in presence of [gamma-33P]ATP by filter binding method relative to control
[5] = target: Serine/threonine-protein kinase tousled-like 1 (Homo sapiens) (UniProt Q9UKI8); test: Inhibition of human TLK1 at 1 uM using RB-CTF as substrate in presence of 33P-ATP by ProQinase assay
[6] = target: Homeodomain-interacting protein kinase 2 (Homo sapiens) (UniProt Q9H2X6); test: Inhibition of human HIPK2 at 1 uM using RBER-CHKtide as substrate in presence of 33P-ATP by ProQinase assay
[7] = target: TGF-beta receptor type-1 (Homo sapiens) (UniProt P36897); test: Inhibition of human TGFBR1 at 1 uM using RBER-CHKtide as substrate in presence of 33P-ATP by ProQinase assay
[8] = target: Serine/threonine-protein kinase TAO3 (Homo sapiens) (UniProt Q9H2K8); test: Inhibition of human TAOK3 at 1 uM using 3xChocktide-PKC as substrate in presence of 33P-ATP by ProQinase assay
[9] = target: Tyrosine-protein kinase ZAP-70 (Homo sapiens) (UniProt P43403); test: Inhibition of human ZAP70 at 1 uM using polyEY as substrate in presence of 33P-ATP by ProQinase assay
[10] = target: Phosphatidylinositol 4,5-bisphosphate 3-kinase catalytic subunit alpha isoform (Homo sapiens, UniProt P42336); test: Inhibition of PI3Kalpha (unknown origin) using PtdIns(4,5)P2 as substrate preincubated for 20 mins followed by substrate addition and measured after 80 mins by Kinase-Glo assay
Phosphatidylinositol 4,5-bisphosphate 3-kinase catalytic subunit alpha isoform, sequence (P42336 whole entry, canonical isoform): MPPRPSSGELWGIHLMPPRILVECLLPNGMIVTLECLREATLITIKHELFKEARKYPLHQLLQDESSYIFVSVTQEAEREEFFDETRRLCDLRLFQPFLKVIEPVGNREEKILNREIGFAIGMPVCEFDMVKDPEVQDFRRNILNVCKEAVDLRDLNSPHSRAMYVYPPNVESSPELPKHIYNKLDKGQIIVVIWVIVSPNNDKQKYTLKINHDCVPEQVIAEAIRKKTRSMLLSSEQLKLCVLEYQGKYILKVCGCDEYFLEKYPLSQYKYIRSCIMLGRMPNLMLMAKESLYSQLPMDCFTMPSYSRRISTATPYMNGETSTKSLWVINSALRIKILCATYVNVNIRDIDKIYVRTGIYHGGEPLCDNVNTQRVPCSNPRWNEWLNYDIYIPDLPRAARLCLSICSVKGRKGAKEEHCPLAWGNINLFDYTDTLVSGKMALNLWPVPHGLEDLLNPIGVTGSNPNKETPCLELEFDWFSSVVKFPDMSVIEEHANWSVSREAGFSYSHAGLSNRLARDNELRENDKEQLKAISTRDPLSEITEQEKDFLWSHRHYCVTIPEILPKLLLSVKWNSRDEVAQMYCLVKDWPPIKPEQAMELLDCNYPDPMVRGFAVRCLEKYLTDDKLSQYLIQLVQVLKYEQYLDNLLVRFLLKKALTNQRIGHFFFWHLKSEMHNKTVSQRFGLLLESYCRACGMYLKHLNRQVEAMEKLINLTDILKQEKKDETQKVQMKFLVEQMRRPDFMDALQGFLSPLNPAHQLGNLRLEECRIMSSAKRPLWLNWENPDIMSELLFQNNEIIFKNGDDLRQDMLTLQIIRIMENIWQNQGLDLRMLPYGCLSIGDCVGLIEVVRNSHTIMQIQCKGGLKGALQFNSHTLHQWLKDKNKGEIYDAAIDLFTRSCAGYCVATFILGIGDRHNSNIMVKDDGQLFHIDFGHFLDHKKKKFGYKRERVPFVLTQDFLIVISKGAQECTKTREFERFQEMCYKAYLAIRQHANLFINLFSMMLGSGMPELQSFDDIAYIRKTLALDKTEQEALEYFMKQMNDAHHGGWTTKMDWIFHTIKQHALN
Outline: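 PIK3CA at 20 nM in 50 mM Tris/HCl pH 7.4, 0.05% CHAPSO, 10 mM MgCl2 and 2.1 mM DTT was pre-incubated with inhibitor at varying concentrations for 20 min. Then 80 μM PtdIns(4,5)P2 and 8 μM ATP (below apparent Km) were added, with 2% DMSO final. The reaction ran 80 min at ambient temperature, followed by Kinase-Glo Plus for 20 min and a luminescence read.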

[11] = target: Phosphatidylinositol 4-phosphate 3-kinase C2 domain-containing subunit alpha (Homo sapiens, UniProt O00443); test: Inhibition of human PIK3C2A using PIP2/PS as substrate by ADP-Glo assay
Phosphatidylinositol 4-phosphate 3-kinase C2 domain-containing subunit alpha, sequence (O00443 whole entry, the tested form may be a part): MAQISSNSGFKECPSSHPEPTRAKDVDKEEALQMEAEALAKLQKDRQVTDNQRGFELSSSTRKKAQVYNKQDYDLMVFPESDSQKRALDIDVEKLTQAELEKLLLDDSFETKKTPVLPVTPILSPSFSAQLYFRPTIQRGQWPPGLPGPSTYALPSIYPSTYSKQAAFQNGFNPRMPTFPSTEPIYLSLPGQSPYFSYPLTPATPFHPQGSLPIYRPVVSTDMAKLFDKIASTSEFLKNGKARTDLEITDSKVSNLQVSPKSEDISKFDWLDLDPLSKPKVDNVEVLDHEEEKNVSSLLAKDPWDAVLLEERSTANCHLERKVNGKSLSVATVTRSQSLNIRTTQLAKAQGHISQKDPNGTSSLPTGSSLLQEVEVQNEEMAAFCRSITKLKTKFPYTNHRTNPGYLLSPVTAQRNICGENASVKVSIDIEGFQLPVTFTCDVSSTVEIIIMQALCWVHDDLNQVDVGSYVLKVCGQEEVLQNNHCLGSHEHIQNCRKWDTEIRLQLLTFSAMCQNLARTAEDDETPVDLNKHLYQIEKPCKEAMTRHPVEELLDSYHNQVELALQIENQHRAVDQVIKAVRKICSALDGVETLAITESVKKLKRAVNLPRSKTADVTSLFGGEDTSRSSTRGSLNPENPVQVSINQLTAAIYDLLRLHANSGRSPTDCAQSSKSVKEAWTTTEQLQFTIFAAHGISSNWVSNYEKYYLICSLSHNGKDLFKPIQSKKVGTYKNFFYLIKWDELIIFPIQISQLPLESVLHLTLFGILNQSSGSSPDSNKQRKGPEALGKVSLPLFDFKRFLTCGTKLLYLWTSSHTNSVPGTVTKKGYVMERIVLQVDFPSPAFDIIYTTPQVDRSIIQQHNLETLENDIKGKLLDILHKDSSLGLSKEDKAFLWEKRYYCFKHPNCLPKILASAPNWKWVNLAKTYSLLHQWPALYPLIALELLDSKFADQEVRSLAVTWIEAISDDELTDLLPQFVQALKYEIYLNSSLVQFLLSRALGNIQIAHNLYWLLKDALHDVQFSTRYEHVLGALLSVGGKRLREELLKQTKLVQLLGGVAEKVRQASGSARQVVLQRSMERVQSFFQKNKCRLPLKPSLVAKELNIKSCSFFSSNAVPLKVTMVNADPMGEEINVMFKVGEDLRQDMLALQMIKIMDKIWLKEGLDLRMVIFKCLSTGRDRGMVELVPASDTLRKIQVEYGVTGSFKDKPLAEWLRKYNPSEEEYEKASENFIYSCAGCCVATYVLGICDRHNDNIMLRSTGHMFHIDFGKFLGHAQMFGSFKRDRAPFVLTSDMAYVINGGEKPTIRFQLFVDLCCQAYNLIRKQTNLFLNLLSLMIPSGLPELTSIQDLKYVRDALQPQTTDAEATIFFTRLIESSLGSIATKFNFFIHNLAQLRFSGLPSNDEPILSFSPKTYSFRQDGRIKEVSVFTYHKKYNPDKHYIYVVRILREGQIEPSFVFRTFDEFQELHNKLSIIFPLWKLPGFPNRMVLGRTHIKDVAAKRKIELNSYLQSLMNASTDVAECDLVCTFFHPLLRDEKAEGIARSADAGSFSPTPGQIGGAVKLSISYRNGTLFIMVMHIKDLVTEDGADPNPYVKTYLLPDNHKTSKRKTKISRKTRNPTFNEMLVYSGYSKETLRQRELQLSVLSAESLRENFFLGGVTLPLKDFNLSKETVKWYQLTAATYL

[12] = target: Maternal embryonic leucine zipper kinase (Homo sapiens) (UniProt Q14680); test: Inhibition of human MELK at 1 uM using RBER-CHKtide as substrate in presence of 33P-ATP by ProQinase assay
[13] = target: Ribosomal protein S6 kinase alpha-4 (Homo sapiens) (UniProt O75676); test: Inhibition of human RPS6KA4 at 1 uM using RBER-CHKtide as substrate in presence of 33P-ATP by ProQinase assay
[14] = target: Tyrosine-protein kinase BTK (Homo sapiens) (UniProt Q06187); test: Inhibition of human BTK at 1 uM using polyEY as substrate in presence of 33P-ATP by ProQinase assay
[15] = target: Calcium/calmodulin-dependent protein kinase type IV (Homo sapiens) (UniProt Q16566); test: Inhibition of human CAMK4 at 1 uM using JUN as substrate in presence of 33P-ATP by ProQinase assay
[16] = target: Phosphatidylinositol 4-phosphate 5-kinase type-1 alpha (Homo sapiens, UniProt Q99755); test: Inhibition of human PIP5K1A using PI/PS as substrate by ADP-Glo assay
[17] = target: Aurora kinase C (Homo sapiens) (UniProt Q9UQB9); test: Inhibition of human AuroraC at 1 uM using bio-4xCHKT as substrate in presence of 33P-ATP by ProQinase assay
[18] = target: Protein-tyrosine kinase 6 (Homo sapiens) (UniProt Q13882); test: Inhibition of recombinant human N-terminal His6-tagged BRK (1 to 451 residues) expressed in baculovirus infected Sf21 cells assessed as remaining activity at 1 uM using Poly (Glu,Tyr) as substrate incubated for 30 mins in presence of [gamma-33P]ATP by filter binding method relative to control
[19] = target: Protein kinase C epsilon type (Homo sapiens) (UniProt Q02156); test: Inhibition of human PKCepsilon at 1 uM using 3xChocktide-PKC as substrate in presence of 33P-ATP by ProQinase assay
[20] = target: Fibroblast growth factor receptor 4 (Homo sapiens) (UniProt P22455); test: Inhibition of human FGFR4 at 1 uM using polyEy as substrate in presence of 33P-ATP by ProQinase assay
Fibroblast growth factor receptor 4 (Homo sapiens), sequence (P22455 22-802 limits assumed): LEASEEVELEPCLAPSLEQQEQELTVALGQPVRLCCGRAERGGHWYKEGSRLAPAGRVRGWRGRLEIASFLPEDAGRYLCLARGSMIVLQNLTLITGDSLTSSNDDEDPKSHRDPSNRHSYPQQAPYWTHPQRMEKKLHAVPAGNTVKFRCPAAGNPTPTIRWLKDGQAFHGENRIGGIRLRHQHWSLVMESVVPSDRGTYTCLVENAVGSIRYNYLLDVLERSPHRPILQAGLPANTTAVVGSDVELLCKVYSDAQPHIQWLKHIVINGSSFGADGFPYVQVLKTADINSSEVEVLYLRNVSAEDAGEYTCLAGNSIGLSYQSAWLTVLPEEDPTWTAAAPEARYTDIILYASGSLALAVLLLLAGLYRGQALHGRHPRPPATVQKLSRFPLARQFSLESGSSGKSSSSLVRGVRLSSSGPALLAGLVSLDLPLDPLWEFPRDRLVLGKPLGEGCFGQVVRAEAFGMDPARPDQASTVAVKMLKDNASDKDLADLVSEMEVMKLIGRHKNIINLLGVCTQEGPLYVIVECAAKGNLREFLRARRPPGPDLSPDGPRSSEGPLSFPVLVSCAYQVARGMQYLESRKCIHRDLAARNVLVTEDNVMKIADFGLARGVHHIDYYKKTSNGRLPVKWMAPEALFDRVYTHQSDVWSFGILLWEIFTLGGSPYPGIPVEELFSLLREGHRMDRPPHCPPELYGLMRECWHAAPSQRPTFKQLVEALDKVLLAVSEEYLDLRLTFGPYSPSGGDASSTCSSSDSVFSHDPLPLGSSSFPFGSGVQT

[21] = target: Hepatocyte growth factor receptor (Homo sapiens) (UniProt P08581); test: Inhibition of human MET at 1 uM using poly(Ala,Glu,Lys,Tyr) as substrate in presence of 33P-ATP by ProQinase assay
Hepatocyte growth factor receptor (Homo sapiens), sequence (P08581 whole entry): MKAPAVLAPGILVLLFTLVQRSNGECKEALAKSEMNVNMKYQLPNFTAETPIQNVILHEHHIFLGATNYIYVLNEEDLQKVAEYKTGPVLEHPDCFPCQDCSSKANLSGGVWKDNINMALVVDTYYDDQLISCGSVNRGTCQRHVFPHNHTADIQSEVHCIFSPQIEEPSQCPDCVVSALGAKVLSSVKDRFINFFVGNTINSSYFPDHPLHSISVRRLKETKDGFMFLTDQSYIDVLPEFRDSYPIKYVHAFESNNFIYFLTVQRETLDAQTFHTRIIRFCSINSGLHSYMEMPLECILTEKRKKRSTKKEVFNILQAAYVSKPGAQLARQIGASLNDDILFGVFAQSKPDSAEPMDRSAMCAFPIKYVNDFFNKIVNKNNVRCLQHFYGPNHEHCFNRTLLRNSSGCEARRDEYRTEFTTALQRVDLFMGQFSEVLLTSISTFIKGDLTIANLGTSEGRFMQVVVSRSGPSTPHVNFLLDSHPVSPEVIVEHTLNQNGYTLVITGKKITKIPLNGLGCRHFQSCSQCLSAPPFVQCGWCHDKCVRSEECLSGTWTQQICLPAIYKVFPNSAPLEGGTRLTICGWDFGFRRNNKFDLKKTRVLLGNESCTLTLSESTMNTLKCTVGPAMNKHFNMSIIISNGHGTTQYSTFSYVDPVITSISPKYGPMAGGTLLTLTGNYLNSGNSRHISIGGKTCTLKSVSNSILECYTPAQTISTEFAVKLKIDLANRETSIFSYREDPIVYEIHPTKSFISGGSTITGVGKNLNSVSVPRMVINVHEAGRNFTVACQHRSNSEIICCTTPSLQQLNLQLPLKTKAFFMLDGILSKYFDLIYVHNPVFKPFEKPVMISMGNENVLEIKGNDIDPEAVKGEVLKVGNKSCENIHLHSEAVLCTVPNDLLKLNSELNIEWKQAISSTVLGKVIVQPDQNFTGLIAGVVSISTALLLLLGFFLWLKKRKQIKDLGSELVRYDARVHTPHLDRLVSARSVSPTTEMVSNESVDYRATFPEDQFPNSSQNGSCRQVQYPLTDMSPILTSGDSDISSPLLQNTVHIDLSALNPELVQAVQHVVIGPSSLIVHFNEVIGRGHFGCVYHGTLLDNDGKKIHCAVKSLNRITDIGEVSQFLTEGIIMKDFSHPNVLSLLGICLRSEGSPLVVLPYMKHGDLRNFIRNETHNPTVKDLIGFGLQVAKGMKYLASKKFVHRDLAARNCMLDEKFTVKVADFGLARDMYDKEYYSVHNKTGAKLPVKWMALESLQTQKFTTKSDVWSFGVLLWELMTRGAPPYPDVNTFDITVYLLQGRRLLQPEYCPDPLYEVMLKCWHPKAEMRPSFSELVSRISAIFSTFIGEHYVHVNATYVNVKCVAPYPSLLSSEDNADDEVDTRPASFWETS

[22] = target: Cyclin-Y/Cyclin-dependent kinase 16 (Homo sapiens) (UniProt Q00536+Q8ND76); test: Inhibition of human PCTAIRE1/CyclinY at 1 uM using RBER-GSK3 as substrate in presence of 33P-ATP by ProQinase assay; assay type: protein-complex assay
[23] = target: G protein-coupled receptor kinase 4 (Homo sapiens) (UniProt P32298); test: Inhibition of human GRK4 at 1 uM using casein as substrate in presence of 33P-ATP by ProQinase assay
[24] = target: Ephrin type-A receptor 8 (Homo sapiens) (UniProt P29322); test: Inhibition of human EPHA8 at 1 uM using polyEy as substrate in presence of 33P-ATP by ProQinase assay
[25] = target: Phosphatidylinositol 4-kinase beta (Homo sapiens, UniProt Q9UBF8); test: Inhibition of recombinant human N-terminal His6-tagged PIK4Cbeta (1 to 801 residues) expressed in baculovirus expression system at 1 uM using […] as substrate incubated for 45 mins by ADP-Glo assay

## CC(C)(O)CNc1ncc(-c2ccnc(Nc3ccnc(Cl)c3)n2)c(CC2CC2)n1
[1]
  inhibition: inactive
[2]
  inhibition: inactive
[3]
  inhibition: inactive
[4]
  Activity: 125%
[5]
  inhibition: inactive
[6]
  inhibition: inactive
[7]
  inhibition: inactive
[8]
  inhibition: inactive
[9]
  inhibition: inactive
[10]
  IC50: 8.04 µM
[11]
  IC50: > 10 µM
[12]
  inhibition: inactive
[13]
  inhibition: inactive
[14]
  inhibition: inactive
[15]
  inhibition: inactive
[16]
  IC50: 4.93 µM
[17]
  inhibition: inactive
[18]
  Activity: 103%
[19]
  inhibition: inactive
[20]
  inhibition: inactive
[21]
  inhibition: inactive
[22]
  inhibition: inactive
[23]
  inhibition: inactive
[24]
  inhibition: inactive
[25]
  inhibition: inactive
